Values joined by “and” are separate entries in the source; they are usually repeats but may differ in a detail not shown here. Equal values may be shown once. Read-outs that look alike come from different tables or passages of the source.

The text below walks through data of article PMC6133075 (European Journal of Drug Metabolism and Pharmacokinetics, 2018).

The format of data set [1] is in vivo, Wistar rats. To be noted: for mean Ke/p (RBC/plasma partition coefficient): mean (± SD) of all 12 rats, 1 and 4 h after i.p. treosulfan 500 mg/kg; for Cp: plasma; for Ce: red blood cells. The method in brief:
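Wistar rats, 10 weeks old (6 male, 6 female), received a single i.p. bolus of 500 mg/kg in sterile water (10 mL/kg), with ketamine/xylazine anaesthesia. K2EDTA cardiac blood was taken at 1 or 4 h and spun at 3645×g for 5 min at 20 °C. Plasma and RBC were acidified with citric acid; RBC were lysed by three freeze–thaw cycles. HPLC–MS/MS used codeine as internal standard. Ke/p = Ce/Cp.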

The format of data set [2] is in vitro ADME, rat. To be noted: three freeze-thaw cycles, n = 3, range of means over QC levels. The method in brief:
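Freeze–thaw stability of quality-control samples prepared by spiking drug-free rat plasma and drug-free RBC lysate (from three freeze–thaw cycles) at treosulfan 5.5, 55 and 800 μM and S,S-EBDM 9.4 and 94 μM. Samples were processed like study samples and assayed by HPLC–MS/MS. Stability was taken as the final/initial concentration ratio and reported as the range of means across QC levels.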

For data set [3] the following is noted: rat plasma; cited from earlier work.
For data set [4] the following is noted: treosulfan to S,S-EBDM; S,S-EBDM to (2S,3S)-1,2:3,4-diepoxybutane; cited from earlier work.
For data set [5] the following is noted: rat lungs; cited from earlier work.
[6] abbreviates: individual female rats, 1 h after i.p. bolus treosulfan 500 mg/kg.
Where [7] appears, read: individual female rats, 4 h after i.p. bolus treosulfan 500 mg/kg.
The mark [8] stands for this setting: individual male rats, 1 h after i.p. bolus treosulfan 500 mg/kg.
[9] abbreviates: individual male rats, 4 h after i.p. bolus treosulfan 500 mg/kg.

In the case of `CS(=O)(=O)OC[C@H](O)[C@@H]1CO1` [S,S-EBDM, (2S,3S)-1,2-epoxy-3,4-butanediol 4-methanesulfonate], the “mean Ke/p (RBC/plasma partition coefficient)” value in data set [1] turned out to be 0.60 ± 0.09. For the same molecule, the Cp in data set [1] (setting [6]) was 64 µM and 22 µM; in data set [1] (setting [7]) it was 5.6 µM and 6.2 µM; in data set [1] (setting [8]) it was 58 µM and 61 µM and 3.6 µM; in data set [1] (setting [9]), 8.4 µM and 5.5 µM. Also, the Ce is 36 µM and 34 µM and 2.1 µM in data set [1] (setting [8]); 6.7 µM and 3.5 µM in data set [1] (setting [9]). The “Stability (final/initial concentration)” value in data set [2] (rat RBC lysate) was 86.7–89.8%; in data set [2] (rat plasma), 88.3–89.4%. The unbound fraction in data set [3] is reported as not below 0.94. In data set [4], the “t1/2 of nonenzymatic epoxidation” value was 3.4 h. The tissue-to-plasma concentration ratio in data set [5] is approximately 0.6.

Turning to `CS(=O)(=O)OC[C@H](O)[C@@H](O)COS(C)(=O)=O` [Treosulfan], the “mean Ke/p (RBC/plasma partition coefficient)” value in data set [1] is on record as 0.74 ± 0.12. Further, the Cp in data set [1] (setting [6]) was 1164 µM and 300 µM and 349 µM; in data set [1] (setting [7]), 113 µM and 83 µM; in data set [1] (setting [8]), 943 µM and 1189 µM and 28.8 µM; in data set [1] (setting [9]), 112 µM and 120 µM and 30 µM. The Ce is 704 µM and 779 µM and 24.2 µM in data set [1] (setting [8]); 94 µM and 87 µM and 26 µM in data set [1] (setting [9]). The “Stability (final/initial concentration)” value in data set [2] (rat RBC lysate) is 85.8–104.8%; in data set [2] (rat plasma), 90.7–108.8%. For the same molecule, the unbound fraction in data set [3] is recorded as not below 0.94. In data set [4], the “t1/2 of nonenzymatic epoxidation” value is given as 1.5 h. In addition, the tissue-to-plasma concentration ratio entry in data set [5] was “about 0.8”.
